Measurements of several laboratories.
Each line is one published result; the experiments were not run side by side.
Target: Receptor tyrosine-protein kinase erbB-2 (ERBB2, Homo sapiens, UniProt P04626)

CC(C)(C)c1ccc(-c2nc(CBr)nn2-c2cccc(O)c2)cc1
remaining binding (cell-free assay; competition with immobilised ligand; 10 µM): 84%

C[C@@H]1CCN(c2nccc(-c3cnn4ncccc34)n2)C1
remaining binding (binding; 1 µM): 90%

C[C@@H]1CN(c2ccc3ncc(-c4ccc5[nH]nc(C6CC6)c5c4)n3n2)C[C@H](C)O1
remaining binding (binding; competition with immobilised ligand; 50 nM): 87%

CCN1CCN(Cc2ccc(C(=O)Nc3ccc(C)c(Oc4ccc5c(c4)CC(=O)N5)c3)cc2C(F)(F)F)CC1
remaining binding (binding; competition with immobilised ligand; 1 µM): 80%

CC(=O)c1c(NS(C)(=O)=O)c2cc(-c3ccc(Cl)cc3)c(-c3ccc(Cl)cc3Cl)nc2n(C)c1=O
remaining binding (cell-free assay; competition with immobilised ligand; 1 µM): 100%

COc1ncc2cc3ccccc3nc2c1C#N
remaining binding (cell-free assay; competition with immobilised ligand; 5 µM): 70%

CN(C)c1nccc(-c2cnn3ncccc23)n1
remaining binding (binding; 1 µM): 100%

Nc1cnc(N2CCc3cc(S(=O)(=O)Nc4c(F)cc(Cl)cc4F)cc(N4CCCC4=O)c32)nc1
remaining binding (cell-free assay; competition with immobilised ligand; 1 µM): 100%

COc1cnc(Nc2cccc(S(N)(=O)=O)c2)nc1N1CCN(c2ccccc2)CC1
remaining binding (binding; competition with immobilised ligand; 1 µM): 100%

CNC(=O)Nc1ccc2c(c1)[C@@]1(CC2)OC(=O)N(CC(=O)N(Cc2ccc(F)cc2)[C@@H](C)C(F)(F)F)C1=O
remaining binding (cell-free assay; competition with immobilised ligand; 1 µM): 98%

O=C(Nc1c[nH]nc1C(=O)NC1CCNCC1)c1cc(F)cc(F)c1
remaining binding (binding; competition with immobilised ligand; 1 µM): 69%

N#CC1(c2ccccn2)CCN(Cc2cc(C(=O)N3CCCC3)c(=O)n3ccccc23)CC1
remaining binding (cell-free assay; competition with immobilised ligand; 1 µM): 95%

FC(F)(F)Oc1cccc(-c2cnc3ccc(-c4ccncc4)nn23)c1
remaining binding (cell-free assay; competition with immobilised ligand; 5 µM): 57%

O=C(c1ccc(Nc2ncc(Cl)c(-c3cc4ccccc4s3)n2)cc1)N1CCC(N2CCCC2)CC1
remaining binding (binding; competition with immobilised ligand; 1 µM): 100%

c1cnn2ncc(-c3ccnc(N4CCC45COC5)n3)c2c1
remaining binding (binding; 1 µM): 86%

O=C(Nc1ccc(Oc2ccc(F)cc2)cc1)N1CCc2ncccc2[C@H]1c1ccc(F)cc1
remaining binding (cell-free assay; competition with immobilised ligand; 1 µM): 100%

N[C@@H]1CCN(c2nccc(-c3cnn4ncccc34)n2)C1
remaining binding (binding; 1 µM): 100%

COc1cc(-c2cn(C3CCc4c(F)cccc4N(CC(F)(F)F)C3=O)nn2)ccc1-n1cnc(C)c1 (centres unmarked)
remaining binding (cell-free assay; competition with immobilised ligand; 1 µM): 100%

O=C(c1ccc(Nc2nccc(-c3cc4ccccc4s3)n2)cc1)N1CCC(N2CCCC2)CC1
remaining binding (binding; competition with immobilised ligand; 1 µM): 90%

CN(C)c1ncc(F)c(-c2cnn3ncccc23)n1
remaining binding (binding; 1 µM): 98%

O=C(NCCCN1CCOCC1)c1ccc(Nc2nccc(-c3cc4ccccc4s3)n2)cc1
remaining binding (binding; competition with immobilised ligand; 1 µM): 93%

CN(c1nccc(-c2cnn3ncccc23)n1)C1CC1
remaining binding (binding; 1 µM): 85%

O=C(Nc1cnc(Oc2ccc(F)cc2)nc1)N1CCc2ncccc2[C@@H]1c1ccc(F)cc1
remaining binding (cell-free assay; competition with immobilised ligand; 1 µM): 80%
